Screens (PubChem)
Rows were chosen to be rich in hits. Some 1.9% of all compounds tested hit in one or more screens of this group.
UBC9 SUMO inh = SUMOylation inhibition; HTRF SUMOylation assay, SAE1/SAE2 + UBC9, in vitro; inhibition, % at 35 µM; P63279; 290,000 tested, 0.36% active; in the data active means inhibition above about 50%, passing the limit was not always enough
Target sequence (P63279 whole entry, looked up): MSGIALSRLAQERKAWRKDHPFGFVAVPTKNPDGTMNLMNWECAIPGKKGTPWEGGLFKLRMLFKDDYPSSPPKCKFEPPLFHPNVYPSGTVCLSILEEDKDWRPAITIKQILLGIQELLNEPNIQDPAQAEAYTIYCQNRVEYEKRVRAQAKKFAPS
SUMO1-SIM PPI = alters human SUMO1 binding to SIM partners. 360,000 tested, 0.33% active. inhibition, % at 20 µM. AID 602429. P63165. SUMO1 binding to a labelled peptide, TR-FRET, 1 h; in the data active means inhibition above about 37%
Target sequence (P63165 whole entry, looked up): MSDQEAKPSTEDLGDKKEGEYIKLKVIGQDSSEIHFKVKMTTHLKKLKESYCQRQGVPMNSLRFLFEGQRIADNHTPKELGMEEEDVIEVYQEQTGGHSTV
Scp-1 inhibitor = inhibitors of human Scp-1 phosphatase; inhibition, % at 20 µM; Recombinant Scp1, phosphopeptide, malachite green phosphate absorbance; Q9GZU7; 340,000 tested, 0.88% active;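 active means inhibition above about 50% at 20 µM, limit read from the data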;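 further: plate controls were DMSO wells with enzyme for no effect and wells lacking enzyme for full effect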
Target sequence (Q9GZU7 76-261 limits assumed): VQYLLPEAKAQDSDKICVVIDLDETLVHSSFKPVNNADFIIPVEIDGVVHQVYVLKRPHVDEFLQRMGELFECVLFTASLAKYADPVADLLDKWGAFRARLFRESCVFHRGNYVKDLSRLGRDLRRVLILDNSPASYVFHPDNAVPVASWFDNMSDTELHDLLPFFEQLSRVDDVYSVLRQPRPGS
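Incubation: 45 min enzyme reaction at room temperature / System: truncated SCP-1 phosphatase (76-261aa) / Reagent: Phospho 17-mer peptide substrate / Buffer or medium: Acidic Tris acetate buffer with magnesium and detergent / Signal: absorbance at 630 nm / Doses: one concentration, 20 µM, with 1.0% DMSO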
STEP block = STEP (human) phosphatase inhibition; P54829; recombinant STEP, OMFP fluorogenic substrate, fluorescence; inhibition, % at 20 µM; 360,000 tested, 0.25% active;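 active means inhibition at 20 µM, scaled per plate between control wells, above about 37%, limit read from the data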;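 further: 0% = DMSO with enzyme and substrate and 100% = substrate only without enzyme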
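Test system: STEP tyrosine phosphatase / Reagent: OMFP at 25 µM / Doses: 20 µM, 1% DMSO / Read-out: percent inhibition scaled to no-enzyme and uninhibited-enzyme controls, plate-pattern corrected / Detection: FITC-channel fluorescence of OMFP product / Medium: Bis-Tris buffer pH 6.0, 2.5 mM DTT, 0.005% Tween 20 / Schedule: 20 min at room temperature, dark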
DNMT1 inh = inhibitors of human DNMT1; P26358; DNMT1 molecular beacon, Hinp1I cleavage, fluorescence; inhibition (reported as % activation of signal), % at 10 µM; 360,000 tested, 0.83% active; AID 588458; in the data active means inhibition above about 50%
LMPTP block = blocks human LMPTP phosphatase; recombinant LMPTP-A, OMFP fluorogenic substrate, fluorescence intensity; AID 651560; P24666; 360,000 tested, 0.22% active; inhibition, % at 20 µM;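 active means compounds that cut the enzyme signal by at least half of the control window in the single-dose screen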;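 further: plate controls were DMSO wells with enzyme plus substrate for no effect and substrate without enzyme for full effect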
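Assay system: LMPTP-A enzyme. Input: 0.625 nM LMPTP-A final. Probe or stimulus: 400 µM OMFP. Compound dosing: single 20 µM dose. Schedule: 50 min dark incubation at room temperature. Detection: fluorescence intensity of OMFP turnover product. Read-out: percent inhibition versus substrate-only and uninhibited controls. Benchmarks: no-enzyme low control, uninhibited high control.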
DNMT1 inh conf = confirmation of human DNMT1 inhibitors. DNMT1 molecular beacon HinP1I cleavage, fluorescence. 2,300 tested, 8% active. inhibition, % at 10 µM. shares compounds with DNMT1 inh;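 active means average inhibition of at least 30% in the single-concentration confirmation test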
Beacon interf = beacon fluorescence artifact counter-screen; shares compounds with DNMT1 inh; DNMT1 molecular beacon spectral interference counterscreen, fluorescence 485/520; activation (fluorescence interference), % at 10 µM; 2,300 tested, 1% active;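 active means activation of at least 30% at 10 µM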;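 further: DNMT1 catalytic domain with a HinP1I cleavage step and a FAM/dabcyl DNA beacon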
Starred values were filed as active, the others as inactive; / = no result shown.

SMILES	UBC9 SUMO inh	SUMO1-SIM PPI	Scp-1 inhibitor	STEP block	DNMT1 inh	LMPTP block	DNMT1 inh conf	Beacon interf
COc1ccc(CCCN2CCC(CN3CCNC(=O)C3=O)CC2)cc1OC	/	2	1	-2	5	-4	/	/
O=C(COc1ccc(Br)cc1)Nc1ccc(N2CCOCC2)cc1N1CCOCC1	/	25	0	1	55*	0	5	5
Cc1ccc(S(=O)(=O)N2CCN(S(=O)(=O)c3ccccc3Br)C2=O)cc1	/	1	7	2	0	1	/	/
Cc1ccc(/C=C/C(=O)Nc2nnc(SCc3ccc(C#N)cc3)s2)o1	35	5	-1	3	44	1	19	3
COc1ccc(C(=O)NC(=S)Nc2nnn(C)n2)cc1	6	1	-14	-3	86*	0	4	7
C[C@H](NC(=O)OC(C)(C)C)C(=O)NCC1CCC(C(=O)N[C@@H](Cc2ccccc2)C(=O)O)CC1 (stereo partly drawn)	12	1	-4	1	0	0	/	/
COc1cccc(OC)c1OC(=O)C1CC(=O)N(c2ccc3c(c2)OCCO3)C1 (stereo not drawn)	/	31	47	6	53*	3	2	0
O=C(O)c1cc(-c2ccco2)nn1-c1ccc(Cl)cc1	59	25	67*	11	96*	11	12	3
C=C(C)[C@@H]1CC[C@]2(C(=O)O)CC[C@]3(C)[C@H](CC[C@@H]4[C@@]5(C)CC[C@H](O)C(C)(C)[C@@H]5CC[C@]43C)[C@@H]12	/	22	-9	0	53*	-3	2	-14
Cc1ccc(NC(=O)c2ccc(COc3ccccc3)o2)nc1	3	-1	-10	-2	0	1	/	/
O=C1C2C(C(=O)N1/N=C/c1ccc([N+](=O)[O-])o1)C1C=CC2C12CC2 (stereo not drawn)	21	-14	-2	2	-1	0	/	/
O=c1cc(CCl)nc2sc3ccccc3n12	12	7	46	9	62*	14	3	-2
c1ccc(-c2nc(-c3ccco3)n3ccccc23)cc1	42	23	-8	1	57*	8	1	1
CN(CC(=O)Nc1cccc(F)c1)C(=O)CN1c2cccc3cccc(c23)S1(=O)=O	/	-7	43	0	53*	16	1	1
O=C(NC(=S)Nc1cccc(S(=O)(=O)NC2=NCCC2)c1)c1cc(-c2ccco2)nc2ccccc12	46	22	-6	5	11	15	/	/
CCN(C(=O)c1cc2c(=O)[nH]c3ccc(C)cc3c2s1)c1ccccc1F	15	18	3	3	63*	-2	-1	-2
CN(C)P(=O)(Nc1cccc2ccccc12)Nc1cccc2ccccc12	/	-7	-8	1	20	1	/	/
Cc1cc2oc3ccc(NCCCn4ccnc4)cc3c(=O)c2cc1C	/	19	-4	1	56*	1	1	1
O=c1c2ccccc2nc2ccc(NCc3ccco3)nn12	28	10	26	4	21	2	/	/
O=C1CC(c2ccco2)CC(O)=C1C=NCC1CCNCC1 (stereo not drawn)	29	49*	-5	0	67*	0	1	5
CCc1ccc2c(c1)c1nc(C)sc1n2CC	99	36	-4	5	51*	3	3	3
CC(=O)c1c(C)[nH]c(C(=O)NCc2ccc(Cl)cc2)c1C	/	-8	/	-3	1	0	/	/
COc1ccc(-c2[nH][nH]c(=O)c2NC(=O)c2ccccn2)cc1	/	6	/	2	-13	2	/	/
CCOC(=O)C(C)Sc1ncc(-c2ccccc2)cn1 (stereo not drawn)	14	3	-9	3	0	-1	/	/
